According to ChEMBL document CHEMBL1146376, “Antiviral activity of berberine and related compounds against human cytomegalovirus” (Bioorg Med Chem Lett, 2007):
Activity calls are given as the source filed them. The calls are words filed in the database; no cut-off is given here.

Assays:
[1] = (§1) Cytotoxicity against MRC5 cells; type: cell-based, Homo sapiens; settings: human, MRC5 cells
[2] = Selectivity index, ratio of CC50 for MRC5 cells to IC50 for HCMV; type: functional
How it was run: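 Ratio of CC50 (50% cytotoxic concentration in MRC-5 cells) to IC50 from the HCMV plaque yield reduction assay in MRC-5 cells. Values are means of three experiments.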

Human betaherpesvirus 5 [3] = assay: Antiviral activity against HCMV in MRC5 cells by plaque reduction assay; type: functional, organism-based; settings: Human betaherpesvirus 5, MRC5
How it was run: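 HCMV plaque yield reduction assay in MRC-5 cells. IC50 is the 50% inhibitory concentration. Values are means of three experiments.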

MRC5 = assay: as §1; type: cell-based, Homo sapiens; settings: Homo sapiens, MRC5
Human betaherpesvirus 5 [4] = assay: Inhibition of HCMV penetration to MRC5 cells at 0.2 to 2 uM; type: functional, organism-based
How it was run: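 HCMV (about 100 PFU/well) was bound to pre-chilled MRC-5 monolayers for 1 h at 4 C, then washed three times with ice-cold PBS. Cells were shifted to 37 C in medium with compound (final 0.2, 0.5, 1 or 2). At 0, 0.5, 1, 2, 3, 6 and 10 h, unpenetrated virus was inactivated with 40 mM citrate buffer pH 3.0 for 1 min. Plaques were counted under 0.5% methylcellulose overlay.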

Human betaherpesvirus 5 [5] = assay: Inhibition of HCMV proliferation in MRC5 cells after 54 hrs post-infection at 10 uM by plaque assay; type: functional, organism-based
How it was run: (§2)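 Time-of-addition: MRC-5 cultures were infected at 0.5 PFU/cell, and compound (10 µM) was added at set times from 0 to 120 h post-infection. Virus titre was measured by plaque assay at 168 h post-infection and expressed as percent of control plaque numbers. Values are means of duplicate assays.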

Human betaherpesvirus 5 [6] = assay: Inhibition of HCMV adsorption to MRC5 cells at 0.2 to 2 uM by infectious centre assay; type: functional, organism-based
How it was run: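 Infectious centre assay for adsorption: HCMV (1 PFU/cell), MRC-5 cell suspension (1 · 10^5 cells/mL) and compound (final 0.2, 0.5, 1, 2) were chilled on ice 2 h, then mixed and held 1 h at 4 C. Cells were washed with ice-cold PBS to remove unbound virus and compound. Pellets were diluted 100- or 1000-fold and plated onto MRC-5 monolayers for plaque counting.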

Human betaherpesvirus 5 [7] = assay: Inhibition of HCMV proliferation in MRC5 cells after 24 hrs post-infection at 10 uM by plaque assay; type: functional, organism-based; how it was run: as §2

COc1ccc(C[C@H]2COC(=O)[C@@H]2Cc2ccc(O[C@@H]3O[C@H](CO)[C@@H](O)[C@H](O)[C@H]3O)c(OC)c2)cc1OC [ARCTIIN]
CC50 [1]: 240 µM | Ratio CC50/IC50 [2]: 15 | IC50 (Human betaherpesvirus 5 [3]): 16 µM

COc1ccc2c(c1OC)CN1CCc3cc4c(cc3C1=C2)OCO4 [DIHYDROBERBERINE]
CC50 [1]: 155 µM | Ratio CC50/IC50 [2]: 1.7 | IC50 (Human betaherpesvirus 5 [3]): 93 µM

COc1ccc(Cc2nccc3cc(OC)c(OC)cc23)cc1OC.Cl [PAPAVERINE HYDROCHLORIDE]
CC50 [1]: 610 µM | Ratio CC50/IC50 [2]: 29 | IC50 (Human betaherpesvirus 5 [3]): 21 µM

COc1cc(OC)c2c(c1)OC(c1ccc(OC)c(OC)c1)C(OC)C2 (stereo not given)
CC50 [1]: 68 µM | Ratio CC50/IC50 [2]: 4 | IC50 (Human betaherpesvirus 5 [3]): 17 µM

Nc1nc2c(ncn2COC(CO)CO)c(=O)[nH]1 [GANCICLOVIR]
IC50 (MRC5): 970 µM | Ratio CC50/IC50 [2]: 1100 | IC50 (Human betaherpesvirus 5 [3]): 0.91 µM

COc1cc(OC)c2c(c1)OC(c1ccc(OC)c(OC)c1)C(O)C2 (stereo not given)
CC50 [1]: 190 µM | Ratio CC50/IC50 [2]: <1 | IC50 (Human betaherpesvirus 5 [3]): > 200 µM

COc1ccc2c(c1OC)CN1CCc3cc4c(cc3[C@@H]1C2)OCO4 [CANADINE]
CC50 [1]: 125 µM | Ratio CC50/IC50 [2]: 10 | IC50 (Human betaherpesvirus 5 [3]): 12 µM

COc1ccc2cc3[n+](cc2c1OC)CCc1cc2c(cc1-3)OCO2.[Cl-] [BERBERINE CHLORIDE]
CC50 [1]: 74 µM | Activity (Human betaherpesvirus 5 [4]): inactive | Ratio CC50/IC50 [2]: 110 | Activity (Human betaherpesvirus 5 [5]): Active | Activity (Human betaherpesvirus 5 [6]): inactive | Activity (Human betaherpesvirus 5 [7]): Active | IC50 (Human betaherpesvirus 5 [3]): 0.68 µM

COc1cc(C[C@H]2C(=O)OC[C@@H]2Cc2ccc(OC)c(OC)c2)ccc1O [ARCTIGENIN]
CC50 [1]: 76 µM | Ratio CC50/IC50 [2]: 36 | IC50 (Human betaherpesvirus 5 [3]): 2.1 µM

COc1ccc2c(c1OC)C(C(Cl)(Cl)Cl)N1CCc3cc4c(cc3C1=C2)OCO4 (stereo not given)
CC50 [1]: 8.4 µM | Ratio CC50/IC50 [2]: 16 | IC50 (Human betaherpesvirus 5 [3]): 0.52 µM

COc1ccc2c(c1OC)C(C#N)N1CCc3cc4c(cc3C1=C2)OCO4 (stereo not given)
IC50 (MRC5): 16 µM | Ratio CC50/IC50 [2]: 18 | IC50 (Human betaherpesvirus 5 [3]): 0.88 µM

COc1ccc(C2CC(=O)c3c(OC)cc(O)cc3O2)cc1 (stereo not given)
CC50 [1]: 12 µM | Ratio CC50/IC50 [2]: 0.13 | IC50 (Human betaherpesvirus 5 [3]): 92 µM
